Reference: the M2OR odorant receptor database
Numbering of substitutions follows the chain as printed.

What was measured:
Conditions in all cases: stereoisomer not certain
OR2T11 (Homo sapiens) = target: T1, OR2T11 (Homo sapiens) (UniProt Q8NH01)
T1 sequence (whole entry): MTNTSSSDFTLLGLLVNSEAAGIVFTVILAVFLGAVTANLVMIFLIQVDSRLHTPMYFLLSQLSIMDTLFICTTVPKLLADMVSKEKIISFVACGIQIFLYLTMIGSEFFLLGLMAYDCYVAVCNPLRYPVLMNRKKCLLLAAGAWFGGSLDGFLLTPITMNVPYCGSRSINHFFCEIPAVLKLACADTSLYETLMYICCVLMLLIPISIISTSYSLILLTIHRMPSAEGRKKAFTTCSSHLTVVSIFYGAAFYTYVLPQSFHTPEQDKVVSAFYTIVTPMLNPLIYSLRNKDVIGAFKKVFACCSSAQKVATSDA
Method in brief: (§1)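 Transient luciferase assays in mammalian cell lines were common, though methods varied by source. The values come from published papers and their supplementary material, with extra details from the original authors when needed. Responsive refers to a measured signal the original authors judged statistically different from baseline, and non-responsive (inactive) to the remainder.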

OR2T12 (Homo sapiens) = target: T2, OR2T12 (Homo sapiens) (UniProt Q8NG77)
T2 sequence (whole entry): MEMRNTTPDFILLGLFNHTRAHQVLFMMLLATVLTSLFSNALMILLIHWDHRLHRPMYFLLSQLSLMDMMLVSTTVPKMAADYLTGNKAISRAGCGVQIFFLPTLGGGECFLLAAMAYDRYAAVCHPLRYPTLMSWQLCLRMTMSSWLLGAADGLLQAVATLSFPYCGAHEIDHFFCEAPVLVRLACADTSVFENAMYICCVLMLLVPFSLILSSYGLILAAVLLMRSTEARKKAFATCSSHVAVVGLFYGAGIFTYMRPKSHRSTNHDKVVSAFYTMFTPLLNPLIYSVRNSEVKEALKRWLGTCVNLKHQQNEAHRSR
Method in brief: as §1

OR2T2 (Homo sapiens) = target: T3, OR2T2 (Homo sapiens) (UniProt Q6IF00)
T3 sequence (whole entry): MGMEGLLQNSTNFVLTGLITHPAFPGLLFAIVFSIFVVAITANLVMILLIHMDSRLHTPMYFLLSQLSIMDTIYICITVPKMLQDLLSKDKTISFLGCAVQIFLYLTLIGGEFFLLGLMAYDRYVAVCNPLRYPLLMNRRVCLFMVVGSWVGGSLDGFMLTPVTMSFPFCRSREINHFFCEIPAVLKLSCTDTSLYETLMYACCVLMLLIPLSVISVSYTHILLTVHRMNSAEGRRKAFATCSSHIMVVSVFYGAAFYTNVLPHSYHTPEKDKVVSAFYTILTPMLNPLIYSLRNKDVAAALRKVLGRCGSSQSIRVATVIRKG
Method in brief: as §1

OR2T2 L104F L262Q = test system: T4, OR2T2 L104F L262Q
T4 sequence (whole entry): T3 sequence (whole entry) with L104F, L262Q
Method in brief: as §1

OR2T2 L104F = test system: T5, OR2T2 L104F
T5 sequence (whole entry): T3 sequence (whole entry) with L104F
Method in brief: as §1

OR2T2 Q313H = test system: T6, OR2T2 Q313H
T6 sequence (whole entry): T3 sequence (whole entry) with Q313H
Method in brief: as §1

OR2T27 (Homo sapiens) = target: T7, OR2T27 (Homo sapiens) (UniProt Q8NH04)
T7 sequence (whole entry): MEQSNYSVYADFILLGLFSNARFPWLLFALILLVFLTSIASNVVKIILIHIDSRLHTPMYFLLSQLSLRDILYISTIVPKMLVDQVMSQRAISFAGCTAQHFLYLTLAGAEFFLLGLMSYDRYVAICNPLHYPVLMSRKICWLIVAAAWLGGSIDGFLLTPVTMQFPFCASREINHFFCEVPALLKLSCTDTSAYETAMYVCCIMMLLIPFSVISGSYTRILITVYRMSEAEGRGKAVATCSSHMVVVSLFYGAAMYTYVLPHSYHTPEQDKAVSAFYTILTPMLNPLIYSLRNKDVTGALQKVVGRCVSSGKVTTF
Method in brief: as §1

OR2T29 (Homo sapiens) = target: T8, OR2T29 (Homo sapiens) (UniProt Q8NH02)
T8 sequence (whole entry): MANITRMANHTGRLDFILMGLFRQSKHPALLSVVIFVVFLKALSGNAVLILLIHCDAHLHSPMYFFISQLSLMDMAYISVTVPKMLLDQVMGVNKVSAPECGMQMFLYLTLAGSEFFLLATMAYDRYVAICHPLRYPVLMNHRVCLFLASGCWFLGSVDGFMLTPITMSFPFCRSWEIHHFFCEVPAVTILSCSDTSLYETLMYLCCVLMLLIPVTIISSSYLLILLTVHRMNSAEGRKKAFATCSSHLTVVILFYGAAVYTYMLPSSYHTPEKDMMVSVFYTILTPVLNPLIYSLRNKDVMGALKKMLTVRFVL
Method in brief: as §1

OR2T3 (Homo sapiens) = target: T9, OR2T3 (Homo sapiens) (UniProt Q8NH03)
T9 sequence (whole entry): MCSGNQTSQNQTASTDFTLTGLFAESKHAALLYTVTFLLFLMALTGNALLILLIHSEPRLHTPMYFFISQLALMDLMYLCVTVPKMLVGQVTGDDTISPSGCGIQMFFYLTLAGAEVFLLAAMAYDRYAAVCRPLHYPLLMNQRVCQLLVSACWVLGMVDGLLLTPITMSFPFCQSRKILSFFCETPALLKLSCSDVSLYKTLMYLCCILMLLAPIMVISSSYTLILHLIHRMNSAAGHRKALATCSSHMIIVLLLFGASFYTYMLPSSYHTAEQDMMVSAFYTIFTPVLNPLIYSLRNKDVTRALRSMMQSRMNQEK
Method in brief: as §1

OR2T3 L256F = test system: T10, OR2T3 L256F
T10 sequence (whole entry): T9 sequence (whole entry) with L256F
Method in brief: as §1

OR2T3 R298C = test system: T11, OR2T3 R298C
T11 sequence (whole entry): T9 sequence (whole entry) with R298C
Method in brief: as §1

OR2T3 Y109H = test system: T12, OR2T3 Y109H
T12 sequence (whole entry): T9 sequence (whole entry) with Y109H
Method in brief: as §1

OR2T33 (Homo sapiens) = target: T13, OR2T33 (Homo sapiens) (UniProt Q8NG76)
T13 sequence (whole entry): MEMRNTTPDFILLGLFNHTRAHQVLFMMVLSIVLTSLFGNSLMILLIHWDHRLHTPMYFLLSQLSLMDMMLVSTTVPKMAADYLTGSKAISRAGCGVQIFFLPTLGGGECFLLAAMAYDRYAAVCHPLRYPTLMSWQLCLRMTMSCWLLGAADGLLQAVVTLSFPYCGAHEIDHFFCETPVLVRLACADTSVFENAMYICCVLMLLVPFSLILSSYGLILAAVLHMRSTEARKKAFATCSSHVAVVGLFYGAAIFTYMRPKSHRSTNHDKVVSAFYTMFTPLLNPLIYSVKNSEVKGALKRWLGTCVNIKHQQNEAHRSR
Method in brief: as §1

OR2T34 (Homo sapiens) = target: T14, OR2T34 (Homo sapiens) (UniProt Q8NGX1)
T14 sequence (whole entry): T9 sequence (whole entry) with Y109H, T202M, M204T, A214T, H239R, P267R
Method in brief: as §1

OR2T35 (Homo sapiens) = target: T15, OR2T35 (Homo sapiens) (UniProt Q8NGX2)
T15 sequence (whole entry): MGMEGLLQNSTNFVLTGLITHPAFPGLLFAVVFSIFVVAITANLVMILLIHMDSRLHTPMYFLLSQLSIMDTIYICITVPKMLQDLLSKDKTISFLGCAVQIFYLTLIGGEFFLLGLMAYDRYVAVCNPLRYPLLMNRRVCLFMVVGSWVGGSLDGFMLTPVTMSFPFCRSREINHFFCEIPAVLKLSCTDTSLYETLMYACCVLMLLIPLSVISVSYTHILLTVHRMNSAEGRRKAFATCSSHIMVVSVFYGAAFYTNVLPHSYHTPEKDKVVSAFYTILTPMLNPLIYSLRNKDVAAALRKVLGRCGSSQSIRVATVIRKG
Method in brief: as §1

OR2T4 (Homo sapiens) = target: T16, OR2T4 (Homo sapiens) (UniProt Q8NH00)
T16 sequence (whole entry): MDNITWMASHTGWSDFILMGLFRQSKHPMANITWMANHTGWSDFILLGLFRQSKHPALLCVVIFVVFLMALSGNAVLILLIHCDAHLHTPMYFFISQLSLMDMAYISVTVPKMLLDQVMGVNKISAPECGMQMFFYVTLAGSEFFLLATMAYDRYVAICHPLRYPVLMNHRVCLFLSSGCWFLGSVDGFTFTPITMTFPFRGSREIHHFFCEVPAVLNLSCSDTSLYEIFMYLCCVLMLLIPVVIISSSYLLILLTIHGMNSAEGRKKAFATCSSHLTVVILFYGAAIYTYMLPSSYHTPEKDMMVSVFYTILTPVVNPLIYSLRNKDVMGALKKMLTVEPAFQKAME
Method in brief: as §1

OR2T5 (Homo sapiens) = target: T17, OR2T5 (Homo sapiens) (UniProt Q6IEZ7)
T17 sequence (whole entry): T8 sequence (whole entry) with R13K, Q24R
Method in brief: as §1

OR2T5 K13R K41M G45E = test system: T18, OR2T5 K13R K41M G45E
T18 sequence (whole entry): T8 sequence (whole entry) with Q24R, K41M, G45E
Method in brief: as §1

OR2T5 K13R L134F = test system: T19, OR2T5 K13R L134F
T19 sequence (whole entry): T8 sequence (whole entry) with Q24R, L134F
Method in brief: as §1

OR2T6 (Homo sapiens) = target: T20, OR2T6 (Homo sapiens) (UniProt Q8NHC8)
T20 sequence (whole entry): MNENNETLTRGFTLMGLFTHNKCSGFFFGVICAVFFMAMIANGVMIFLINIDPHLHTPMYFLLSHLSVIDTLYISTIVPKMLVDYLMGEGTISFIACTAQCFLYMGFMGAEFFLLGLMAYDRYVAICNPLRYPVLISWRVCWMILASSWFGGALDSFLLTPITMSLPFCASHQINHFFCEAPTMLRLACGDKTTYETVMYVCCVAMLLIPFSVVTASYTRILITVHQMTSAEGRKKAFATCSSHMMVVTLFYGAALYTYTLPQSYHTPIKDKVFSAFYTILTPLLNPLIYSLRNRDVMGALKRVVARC
Method in brief: as §1

Measured: odorant receptor agonist call

CCC1OC(C)=C(O)C1=O (stereo not drawn)
inactive: OR2T11 (Homo sapiens) | OR2T12 (Homo sapiens) | OR2T2 (Homo sapiens) | OR2T2 L104F L262Q | OR2T2 L104F | OR2T2 Q313H | OR2T27 (Homo sapiens) | OR2T29 (Homo sapiens) | OR2T3 (Homo sapiens) | OR2T3 L256F | OR2T3 R298C | OR2T3 Y109H | OR2T33 (Homo sapiens) | OR2T34 (Homo sapiens) | OR2T35 (Homo sapiens) | OR2T4 (Homo sapiens) | OR2T5 (Homo sapiens) | OR2T5 K13R K41M G45E | OR2T5 K13R L134F | OR2T6 (Homo sapiens)

CC(=O)c1c(C)c([N+](=O)[O-])c(C(C)(C)C)c([N+](=O)[O-])c1C
inactive: OR2T11 (Homo sapiens) | OR2T12 (Homo sapiens) | OR2T2 (Homo sapiens) | OR2T27 (Homo sapiens) | OR2T29 (Homo sapiens) | OR2T3 (Homo sapiens) | OR2T33 (Homo sapiens) | OR2T34 (Homo sapiens) | OR2T35 (Homo sapiens) | OR2T4 (Homo sapiens) | OR2T5 (Homo sapiens) | OR2T6 (Homo sapiens)

CC(=O)OCc1ccccc1
inactive: OR2T34 (Homo sapiens)
